Measurements as given in ChEMBL document CHEMBL3862036, “Biphenyl Pyridazinone Derivatives as Inhaled PDE4 Inhibitors: Structural Biology and Structure-Activity Relationships” (J Med Chem, 2016).

Legend:
[1] = molecular target: T1, Adenosine receptor A1 (Homo sapiens, UniProt P30542); assay: Antagonist activity at adenosine A1 receptor (unknown origin)
T1 sequence (P30542 whole entry): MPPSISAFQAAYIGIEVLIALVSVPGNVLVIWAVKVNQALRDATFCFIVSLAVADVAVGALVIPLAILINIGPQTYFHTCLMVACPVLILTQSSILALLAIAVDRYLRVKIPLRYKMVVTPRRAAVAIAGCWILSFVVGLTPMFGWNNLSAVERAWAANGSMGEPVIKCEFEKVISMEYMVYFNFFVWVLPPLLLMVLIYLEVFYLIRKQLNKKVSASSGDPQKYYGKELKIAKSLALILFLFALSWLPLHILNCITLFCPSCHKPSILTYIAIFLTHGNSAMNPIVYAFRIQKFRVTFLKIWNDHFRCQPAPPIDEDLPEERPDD

[2] = system: Rattus norvegicus; assay: Anti-inflammatory activity in Sprague-Dawley rat assessed as inhibition of LPS-induced neutrophilia at 1000 ug/kg, it administered as suspension with Penn-Century micro-sprayer aerosolizer dosed 18 hrs before LPS challenge and measured 22 hrs post dose; type: functional; settings: inhaled or nasal
In short: (§1)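 Suspensions in PBS/0.2% Tween 80 were homogenized, with lower doses made by 1:10 dilutions. 0.2 mL was given intratracheally by MicroSprayer to isoflurane-anesthetized fasted male Sprague-Dawley rats (230–280 g). At 1 or 18 h, rats received nebulized LPS (30 mL of a 1:100 PBS dilution of 100 mg/10 mL stock) over 40 min. Four hours later, BAL neutrophils were counted by flow cytometry.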

[3] = system: Rattus norvegicus; assay: Anti-inflammatory activity in Sprague-Dawley rat assessed as inhibition of LPS-induced neutrophilia at 10 to 1000 ug/kg, it administered as suspension with Penn-Century micro-sprayer aerosolizer dosed 1 hrs before LPS challenge and measured 5 hrs post dose; type: functional; settings: inhaled or nasal; in short: as §1
[4] = Inhibition of PDE4 in human whole blood assessed as reduction in LPS-induced TNFalpha production incubated for 24 hrs by ELISA; type: tissue-based
In short: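 Human whole blood was preincubated with LPS (final 1 μg/mL) for 10 min at 37 °C with rocking. 200 μL was added to wells holding increasing inhibitor concentrations in 100% DMSO. Plates were incubated 24 h at 37 °C under agitation, then placed on ice, diluted with PBS and centrifuged at 800g, 4 °C, for 15 min before TNF-α measurement.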

[5] = Inhibition of PDE4 in PBMC (unknown origin) assessed as reduction in LPS-induced TNFalpha production incubated for 24 hrs by ELISA; settings: Homo sapiens
[6] = system: Rattus norvegicus; assay: Anti-inflammatory activity in Sprague-Dawley rat assessed as inhibition of LPS-induced neutrophilia at 1000 ug/kg, it administered as suspension with Penn-Century micro-sprayer aerosolizer dosed 1 hrs before LPS challenge and measured 5 hrs post dose; type: functional; settings: inhaled or nasal; in short: as §1
[7] = Drug metabolism in human liver S9 fraction assessed as glucuronidation in presence of PAPS and UDPGA incubated for 20 mins; type: ADME, subcellular; settings: read-out: Drug metabolism
[8] = molecular target: Adenosine receptor A2a (Homo sapiens, UniProt P29274); assay: Antagonist activity at adenosine A2a receptor (unknown origin)
[9] = molecular target: T2, Adenosine receptor A2b (Homo sapiens, UniProt P29275); assay: Antagonist activity at adenosine A2b receptor (unknown origin)
T2 sequence (P29275 whole entry): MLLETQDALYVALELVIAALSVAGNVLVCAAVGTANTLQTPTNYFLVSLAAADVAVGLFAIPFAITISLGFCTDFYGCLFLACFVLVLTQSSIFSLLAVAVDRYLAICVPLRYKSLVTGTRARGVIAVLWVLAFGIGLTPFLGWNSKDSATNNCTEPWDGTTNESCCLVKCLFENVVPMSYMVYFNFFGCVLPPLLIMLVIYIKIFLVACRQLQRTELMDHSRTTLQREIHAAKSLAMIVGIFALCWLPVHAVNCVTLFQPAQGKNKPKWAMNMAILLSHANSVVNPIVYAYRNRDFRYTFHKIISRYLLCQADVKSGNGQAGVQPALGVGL

[10] = system: Rattus norvegicus; assay: Anti-inflammatory activity in Sprague-Dawley rat assessed as inhibition of LPS-induced neutrophilia at 25 ug/kg, it administered as suspension with Penn-Century micro-sprayer aerosolizer dosed 1 hrs before LPS challenge and measured 5 hrs post dose; type: functional; settings: inhaled or nasal; in short: as §1
[11] = system: Rattus norvegicus; assay: Anti-inflammatory activity in Sprague-Dawley rat assessed as inhibition of LPS-induced neutrophilia at 100 ug/kg, it administered as suspension with Penn-Century micro-sprayer aerosolizer dosed 1 hrs before LPS challenge and measured 5 hrs post dose; type: functional; settings: inhaled or nasal; in short: as §1
[12] = system: Rattus norvegicus; assay: Anti-inflammatory activity in Sprague-Dawley rat assessed as inhibition of LPS-induced neutrophilia at 100 ug/kg, it administered as suspension with Penn-Century micro-sprayer aerosolizer dosed 18 hrs before LPS challenge and measured 22 hrs post dose; type: functional; settings: inhaled or nasal; in short: as §1

Sequence of Adenosine receptor A2a (P29274 whole entry): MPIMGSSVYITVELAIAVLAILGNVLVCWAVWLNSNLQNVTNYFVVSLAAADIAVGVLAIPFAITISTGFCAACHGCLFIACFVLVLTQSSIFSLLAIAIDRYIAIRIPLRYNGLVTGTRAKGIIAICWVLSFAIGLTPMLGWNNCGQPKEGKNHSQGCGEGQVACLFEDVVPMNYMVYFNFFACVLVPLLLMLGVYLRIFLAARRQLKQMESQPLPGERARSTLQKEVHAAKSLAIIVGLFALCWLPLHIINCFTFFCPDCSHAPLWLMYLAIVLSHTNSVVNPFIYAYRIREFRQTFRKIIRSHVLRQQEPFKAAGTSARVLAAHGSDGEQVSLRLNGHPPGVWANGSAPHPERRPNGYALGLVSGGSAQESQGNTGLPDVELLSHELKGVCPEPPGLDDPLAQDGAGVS

Row | Structure (SMILES) | IC50 [1] | IC50 [5] | IC50 [8] | IC50 [9] | inhibition in vivo at 0.025 mg/kg [10] | also measured
1 | CCn1nc(-c2cccc(-c3ccc(CC(=O)O)cc3)c2)cc(NC(=O)Nc2c(Cl)cncc2Cl)c1=O | 0.184 µM | 0.00068 µM | > 1 µM | > 1 µM |  | inhibition in vivo at 1 mg/kg [2]: 10%; ED50 [3]: 0.149 mg/kg; IC50 [4]: 0.257 µM; inhibition in vivo at 1 mg/kg [6]: 80%; metabolised at 20 min [7]: 32%
2 | CCn1nc(-c2cccc(-c3cccc(CC(=O)NCCCCCCCN(C)CCO)c3)c2)cc(NC(=O)Nc2c(Cl)cncc2Cl)c1=O | 0.028 µM | 0.0049 µM | 0.059 µM | 0.459 µM |  | IC50 [4]: 0.525 µM
3 | CCn1nc(-c2cccc(Br)c2)cc(NC(=O)Nc2c(Cl)cncc2Cl)c1=O |  | 0.0037 µM |  |  |  | 
4 | CCn1nc(-c2cccc(-c3cc(OCC4CC4)cc(C(=O)NCCN4CCCCC4)c3)c2)cc(NC(=O)Nc2c(Cl)cncc2Cl)c1=O | 0.081 µM | 0.00088 µM | > 1 µM | > 1 µM | 60% | 
5 | CCn1nc(-c2cccc(-c3ccc(F)c(C(=O)O)c3)c2)cc(NC(=O)Nc2c(Cl)cncc2Cl)c1=O |  | 0.0263 µM |  |  |  | 
6 | CCn1nc(-c2cccc(-c3ccccc3C(=O)O)c2)cc(NC(=O)Nc2c(Cl)cncc2Cl)c1=O |  | 0.0103 µM |  |  |  | 
7 | CCn1nc(-c2cccc(-c3cccc(C(=O)NCCC4CCCN4C)c3)c2)cc(NC(=O)Nc2c(Cl)cncc2Cl)c1=O (centres undefined) | 0.002 µM | 0.00019 µM | 0.005 µM |  |  | inhibition in vivo at 0.1 mg/kg [11]: 70%; IC50 [4]: 0.07 µM; inhibition in vivo at 0.1 mg/kg [12]: 57%
8 | CCn1nc(-c2cccc(-c3cc(C(=O)NCCO)cc(C(=O)NCCN4CCCCC4)c3)c2)cc(NC(=O)Nc2c(Cl)cncc2Cl)c1=O | > 1 µM | 0.00031 µM | > 1 µM | > 0.268 µM | 33% | 
9 | CCn1nc(-c2cccc(-c3cc(C(=O)NCCN4CCCCC4)cc(C(=O)NC4CC4)c3)c2)cc(NC(=O)Nc2c(Cl)cncc2Cl)c1=O | > 1 µM | 0.00035 µM | > 1 µM | 0.095 µM | 25% | 
10 | CCn1nc(-c2cccc(-c3ccc(C(N)=O)cc3)c2)cc(NC(=O)Nc2c(Cl)cncc2Cl)c1=O |  | 0.0002 µM |  |  |  | IC50 [4]: 0.12 µM
11 | CCn1nc(-c2cccc(-c3cc(C(=O)O)ccc3F)c2)cc(NC(=O)Nc2c(Cl)cncc2Cl)c1=O |  | 0.0066 µM |  |  |  | 
12 | CCn1nc(-c2cccc(-c3cncc(C(=O)O)c3)c2)cc(NC(=O)Nc2c(Cl)cncc2Cl)c1=O |  | 0.0116 µM |  |  |  | metabolised at 20 min [7]: 35%
13 | CCn1nc(-c2cccc(-c3cc(C(=O)NCC[C@H]4CCCN4C)cc(C(=O)NC4CC4)c3)c2)cc(NC(=O)Nc2c(Cl)cncc2Cl)c1=O | 0.399 µM | 0.0003 µM | > 1 µM | 0.146 µM | 42% | inhibition in vivo at 0.1 mg/kg [12]: 37%
14 | CCOc1cc(C(=O)NC2CC2)cc(-c2cccc(-c3cc(NC(=O)Nc4c(Cl)cncc4Cl)c(=O)n(CC)n3)c2)c1 | 0.059 µM | 0.00024 µM | > 1 µM | > 1 µM | 26% | 
